Laboratory results taken from ChEMBL document CHEMBL3232844, “Synthesis and structure activity relationships of schweinfurthin indoles” (2014).

Experiments:
Format in all cases: functional
[1] = test system: CCRF-CEM; assay: Cytotoxicity against human CCRF-CEM cells
[2] = test system: HL-60(TB); assay: Cytotoxicity against human HL-60(TB) cells
Method in brief: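 Tested within the NCI 60-cell-line screen, with GI50 as the read-out. Values are the average of two independent experiments. The lowest concentration tested was 10 nM.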

[3] = test system: MOLT-4; assay: Cytotoxicity against human MOLT4 cells
Method in brief: (§1)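 Tested in a 60-cell-line human tumor panel screen; the read-out is growth inhibition, reported as GI50 for each cell line.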

[4] = test system: SR; assay: Cytotoxicity against human SR cells
Method in brief: (§2)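 Cell line run as part of the 60-cell-line screening panel; growth inhibition was reported as a GI50 for each line.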

[5] = test system: A549; assay: Cytotoxicity against human A549 cells; method in brief: as §1
[6] = test system: HOP-62; assay: Cytotoxicity against human HOP62 cells; method in brief: as §1
[7] = test system: NCI-H226; assay: Cytotoxicity against human NCI-H226 cells; method in brief: as §1
[8] = test system: HCC 2998; assay: Cytotoxicity against human HCC2998 cells; method in brief: as §1
[9] = test system: HCT-116; assay: Cytotoxicity against human HCT116 cells; method in brief: as §1
[10] = test system: HT-29; assay: Cytotoxicity against human HT-29 cells; method in brief: as §1
[11] = test system: KM12; assay: Cytotoxicity against human KM12 cells; method in brief: as §1
[12] = test system: SF-268; assay: Cytotoxicity against human SF268 cells; method in brief: as §1
[13] = test system: SF-295; assay: Cytotoxicity against human SF295 cells; method in brief: as §1
[14] = test system: SNB-19; assay: Cytotoxicity against human SNB19 cells; method in brief: as §1
[15] = test system: SNB-75; assay: Cytotoxicity against human SNB75 cells; method in brief: as §2
[16] = test system: U-251; assay: Cytotoxicity against human U251 cells; method in brief: as §2
[17] = test system: LOX IMVI; assay: Cytotoxicity against human LOXIMVI cells; method in brief: as §1
[18] = test system: M14; assay: Cytotoxicity against human M14 cells; method in brief: as §1
[19] = test system: MDA-MB-435; assay: Cytotoxicity against human MDA-MB-435 cells; method in brief: as §1
[20] = test system: NCI-H322M; assay: Cytotoxicity against human NCI-H322M cells; method in brief: as §1
[21] = test system: NCI-H460; assay: Cytotoxicity against human NCI-H460 cells; method in brief: as §1
[22] = test system: SK-MEL-2; assay: Cytotoxicity against human SK-MEL-2 cells; method in brief: as §1
[23] = test system: SK-MEL-5; assay: Cytotoxicity against human SK-MEL-5 cells; method in brief: as §1
[24] = Cytotoxicity against human UACC257 cells; method in brief: as §2
[25] = Cytotoxicity against human UACC62 cells; method in brief: as §2
[26] = Cytotoxicity against human OVCAR3 cells; method in brief: as §1
[27] = Cytotoxicity against human OVCAR4 cells; method in brief: as §1
[28] = Cytotoxicity against human OVCAR8 cells; method in brief: as §1
[29] = Cytotoxicity against human NCI-ADR-RES cells; method in brief: as §1
[30] = test system: SK-OV-3; assay: Cytotoxicity against human SKOV3 cells; method in brief: as §1
[31] = test system: 786-0; assay: Cytotoxicity against human 786-0 cells; method in brief: as §1
[32] = test system: A498; assay: Cytotoxicity against human A498 cells; method in brief: as §1
[33] = test system: ACHN; assay: Cytotoxicity against human ACHN cells; method in brief: as §1
[34] = test system: CAKI-1; assay: Cytotoxicity against human Caki1 cells; method in brief: as §1
[35] = test system: RXF 393; assay: Cytotoxicity against human RXF393 cells; method in brief: as §1
[36] = test system: SN12C; assay: Cytotoxicity against human SN12C cells; method in brief: as §1
[37] = test system: TK-10; assay: Cytotoxicity against human TK10 cells; method in brief: as §2
[38] = Cytotoxicity against human UO31 cells; method in brief: as §2
[39] = test system: PC-3; assay: Cytotoxicity against human PC3 cells; method in brief: as §1
[40] = test system: MCF7; assay: Cytotoxicity against human MCF7 cells; method in brief: as §1
[41] = test system: MDA-MB-231; assay: Cytotoxicity against human MDA-MB-231 cells; method in brief: as §1
[42] = test system: BT-549; assay: Cytotoxicity against human BT549 cells; method in brief: as §1
[43] = test system: MDA-MB-468; assay: Cytotoxicity against human MDA-MB-468 cells; method in brief: as §1
[44] = read-out: pLC50 (the source's name) (converted)

COc1cc(/C=C/c2cc(OC)c3c(CC=C(C)C)c[nH]c3c2)cc2c1O[C@]1(C)CC[C@@H](O)C(C)(C)[C@H]1C2
GI50 [1]: 0.209 µM | CC50 [1, 44]: > 100 µM | TGI ([1]; read-out: pTGI (converted)): 0.851 µM | GI50 [2]: 0.191 µM | CC50 [2, 44]: 85.1 µM | TGI ([2]; read-out: pTGI (converted)): 2.45 µM | GI50 [3]: 0.155 µM | CC50 [3, 44]: > 100 µM | TGI ([3]; read-out: pTGI (converted)): 0.661 µM | GI50 [4]: 0.324 µM | CC50 [4, 44]: > 100 µM | TGI ([4]; read-out: pTGI (converted)): 5.5 µM | GI50 [5]: 0.525 µM | CC50 [5, 44]: 50.1 µM | TGI ([5]; read-out: pTGI (converted)): 12.9 µM | GI50 [6]: 0.0871 µM | CC50 [6, 44]: 2.34 µM | TGI ([6]; read-out: pTGI (converted)): 0.479 µM | GI50 [7]: 2.69 µM | CC50 [7, 44]: 32.4 µM | TGI ([7]; read-out: pTGI (converted)): 9.77 µM | GI50 [8]: 2.51 µM | CC50 [8, 44]: 53.7 µM | TGI ([8]; read-out: pTGI (converted)): 15.8 µM | GI50 [9]: 0.417 µM | CC50 [9, 44]: 57.5 µM | TGI ([9]; read-out: pTGI (converted)): 12.6 µM | GI50 [10]: 0.107 µM | CC50 [10, 44]: 2.82 µM | TGI ([10]; read-out: pTGI (converted)): 0.708 µM | GI50 [11]: 0.355 µM | CC50 [11, 44]: 7.94 µM | TGI ([11]; read-out: pTGI (converted)): 1.7 µM | GI50 [12]: 1.12 µM | CC50 [12, 44]: 91.2 µM | TGI ([12]; read-out: pTGI (converted)): 14.5 µM | GI50 ([13]; read-out: GI50): 0.048 µM | GI50 ([13]; read-out: pGI50 (converted)): 0.0479 µM | CC50 [13, 44]: 0.871 µM | TGI ([13]; read-out: pTGI (converted)): 0.219 µM | GI50 [14]: 0.398 µM | CC50 [14, 44]: 28.2 µM | TGI ([14]; read-out: pTGI (converted)): 4.17 µM | GI50 [15]: 0.0891 µM | CC50 [15, 44]: 75.9 µM | TGI ([15]; read-out: pTGI (converted)): 2.69 µM | GI50 [16]: 0.0759 µM | CC50 [16, 44]: 12.9 µM | TGI ([16]; read-out: pTGI (converted)): 2.29 µM | GI50 [17]: 0.295 µM | CC50 [17, 44]: 4.47 µM | TGI ([17]; read-out: pTGI (converted)): 1.29 µM | GI50 [18]: 0.525 µM | CC50 [18, 44]: 46.8 µM | TGI ([18]; read-out: pTGI (converted)): 2.82 µM | GI50 [19]: 0.646 µM | CC50 [19, 44]: 74.1 µM | TGI ([19]; read-out: pTGI (converted)): 9.12 µM | GI50 [20]: 6.31 µM | CC50 [20, 44]: > 100 µM | TGI ([20]; read-out: pTGI (converted)): 39.8 µM | GI50 [21]: 0.372 µM | CC50 [21, 44]: 17 µM | TGI ([21]; read-out: pTGI (converted)): 2.19 µM | GI50 [22]: 0.331 µM | CC50 [22, 44]: 11 µM | TGI ([22]; read-out: pTGI (converted)): 1.58 µM | GI50 [23]: 0.263 µM | CC50 [23, 44]: 1.48 µM | TGI ([23]; read-out: pTGI (converted)): 0.676 µM | GI50 ([24]; UACC-257): 2.09 µM | CC50 ([24]; UACC-257, read-out: pLC50 (the source's name) (converted)): 49 µM | TGI ([24]; UACC-257, read-out: pTGI (converted)): 12.9 µM | GI50 ([25]; UACC-62): 0.229 µM | CC50 ([25]; UACC-62, read-out: pLC50 (the source's name) (converted)): 9.12 µM | TGI ([25]; UACC-62, read-out: pTGI (converted)): 0.661 µM | GI50 ([26]; OVCAR-3): 2.82 µM | CC50 ([26]; OVCAR-3, read-out: pLC50 (the source's name) (converted)): 38 µM | TGI ([26]; OVCAR-3, read-out: pTGI (converted)): 12 µM | GI50 ([27]; OVCAR-4): 2.45 µM | CC50 ([27]; OVCAR-4, read-out: pLC50 (the source's name) (converted)): > 100 µM | TGI ([27]; OVCAR-4, read-out: pTGI (converted)): 33.1 µM | GI50 ([28]; OVCAR-8): 3.8 µM | CC50 ([28]; OVCAR-8, read-out: pLC50 (the source's name) (converted)): 74.1 µM | TGI ([28]; OVCAR-8, read-out: pTGI (converted)): 23.4 µM | GI50 [29]: 2.88 µM | CC50 [29, 44]: > 100 µM | TGI ([29]; read-out: pTGI (converted)): 28.8 µM | GI50 [30]: 0.776 µM | LC50 [30]: 67.6 µM | TGI ([30]; read-out: pTGI (converted)): 7.24 µM | GI50 [31]: 0.0501 µM | LC50 (concentration killing 50% of cells) [31]: 0.891 µM | TGI ([31]; read-out: pTGI (converted)): 0.302 µM | GI50 [32]: 0.138 µM | CC50 [32, 44]: 5.25 µM | TGI ([32]; read-out: pTGI (converted)): 0.603 µM | GI50 [33]: 1.26 µM | LC50 (concentration killing 50% of cells) [33]: 49 µM | TGI ([33]; read-out: pTGI (converted)): 15.1 µM | GI50 [34]: 0.347 µM | LC50 [34]: 53.7 µM | TGI ([34]; read-out: pTGI (converted)): 2.19 µM | GI50 [35]: 0.0263 µM | LC50 [35]: 0.724 µM | TGI ([35]; read-out: pTGI (converted)): 0.105 µM | GI50 [36]: 2.51 µM | LC50 [36]: 52.5 µM | TGI ([36]; read-out: pTGI (converted)): 19.1 µM | GI50 [37]: 2.75 µM | LC50 [37]: 66.1 µM | TGI ([37]; read-out: pTGI (converted)): 17.4 µM | GI50 ([38]; UO-31): 0.437 µM | LC50 ([38]; UO-31): 56.2 µM | TGI ([38]; UO-31, read-out: pTGI (converted)): 6.92 µM | GI50 [39]: 0.24 µM | LC50 [39]: > 100 µM | TGI ([39]; read-out: pTGI (converted)): 17.4 µM | GI50 [40]: 0.398 µM | LC50 [40]: 19.1 µM | TGI ([40]; read-out: pTGI (converted)): 3.72 µM | GI50 [41]: 0.269 µM | LC50 [41]: 30.9 µM | TGI ([41]; read-out: pTGI (converted)): 2.4 µM | GI50 [42]: 0.355 µM | CC50 [42, 44]: 67.6 µM | TGI ([42]; read-out: pTGI (converted)): 15.5 µM | GI50 [43]: 0.195 µM | LC50 [43]: 10.5 µM | TGI ([43]; read-out: pTGI (converted)): 1.1 µM
